Results as given in ChEMBL document CHEMBL3259739, “Synthesis and structure-activity relationship of trisubstituted thiazoles as Cdc7 kinase inhibitors” (Eur J Med Chem, 2014).

What was measured:
[1] = target: T1, Serine/threonine-protein kinase 4 (Homo sapiens) (UniProt Q13043); experiment: Inhibition of MST2 (unknown origin) at 1 uM relative to control; values are per cent of control
T1 sequence (whole entry): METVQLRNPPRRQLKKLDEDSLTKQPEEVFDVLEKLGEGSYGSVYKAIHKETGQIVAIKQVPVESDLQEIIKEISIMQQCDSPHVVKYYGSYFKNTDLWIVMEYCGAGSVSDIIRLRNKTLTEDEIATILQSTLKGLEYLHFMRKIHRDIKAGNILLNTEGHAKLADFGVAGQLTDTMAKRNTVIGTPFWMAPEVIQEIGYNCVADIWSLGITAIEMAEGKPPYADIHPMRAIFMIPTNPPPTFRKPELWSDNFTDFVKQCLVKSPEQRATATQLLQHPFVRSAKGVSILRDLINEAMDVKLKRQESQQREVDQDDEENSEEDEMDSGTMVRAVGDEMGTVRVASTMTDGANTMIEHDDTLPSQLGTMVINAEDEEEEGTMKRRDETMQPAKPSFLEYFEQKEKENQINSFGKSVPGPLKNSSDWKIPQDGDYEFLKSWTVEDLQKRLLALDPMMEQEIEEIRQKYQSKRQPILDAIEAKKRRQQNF

[2] = target: T2, Mitogen-activated protein kinase kinase kinase 19 (Homo sapiens) (UniProt Q56UN5); experiment: Inhibition of YSK4 (unknown origin) at 1 uM relative to control; details: values are per cent of control
T2 sequence (whole entry): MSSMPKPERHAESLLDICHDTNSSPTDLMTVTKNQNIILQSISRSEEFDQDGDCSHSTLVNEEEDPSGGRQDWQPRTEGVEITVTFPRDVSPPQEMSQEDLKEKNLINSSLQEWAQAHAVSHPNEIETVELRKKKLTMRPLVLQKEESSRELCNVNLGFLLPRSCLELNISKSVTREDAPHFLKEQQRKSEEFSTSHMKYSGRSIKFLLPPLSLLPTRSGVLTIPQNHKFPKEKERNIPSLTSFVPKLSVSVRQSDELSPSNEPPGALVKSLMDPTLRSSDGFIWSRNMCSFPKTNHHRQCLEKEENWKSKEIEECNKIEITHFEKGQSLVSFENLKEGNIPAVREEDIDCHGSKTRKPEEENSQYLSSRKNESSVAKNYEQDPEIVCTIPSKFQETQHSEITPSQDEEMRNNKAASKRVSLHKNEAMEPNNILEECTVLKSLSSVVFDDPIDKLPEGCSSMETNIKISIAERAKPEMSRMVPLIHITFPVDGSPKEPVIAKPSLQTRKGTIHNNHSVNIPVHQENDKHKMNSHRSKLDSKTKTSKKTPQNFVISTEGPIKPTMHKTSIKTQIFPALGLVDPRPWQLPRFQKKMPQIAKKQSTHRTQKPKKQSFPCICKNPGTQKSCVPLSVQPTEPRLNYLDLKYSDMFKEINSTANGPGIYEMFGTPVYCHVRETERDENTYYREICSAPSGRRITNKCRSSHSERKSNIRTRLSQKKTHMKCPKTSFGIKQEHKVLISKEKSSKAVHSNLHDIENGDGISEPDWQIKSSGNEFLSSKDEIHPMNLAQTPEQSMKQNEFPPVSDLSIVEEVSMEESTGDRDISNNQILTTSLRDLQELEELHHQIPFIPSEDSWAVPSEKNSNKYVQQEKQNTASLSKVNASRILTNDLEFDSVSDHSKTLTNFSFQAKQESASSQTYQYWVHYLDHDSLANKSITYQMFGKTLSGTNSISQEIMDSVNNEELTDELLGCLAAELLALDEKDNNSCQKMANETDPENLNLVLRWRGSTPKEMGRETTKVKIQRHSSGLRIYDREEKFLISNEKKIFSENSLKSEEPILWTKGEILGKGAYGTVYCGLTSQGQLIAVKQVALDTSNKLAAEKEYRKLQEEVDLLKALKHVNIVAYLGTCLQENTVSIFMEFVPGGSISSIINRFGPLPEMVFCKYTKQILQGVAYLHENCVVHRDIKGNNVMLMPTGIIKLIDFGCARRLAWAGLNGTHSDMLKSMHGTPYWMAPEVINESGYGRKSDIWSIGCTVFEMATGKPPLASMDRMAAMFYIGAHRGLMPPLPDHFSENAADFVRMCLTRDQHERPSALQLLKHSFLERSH
Summary of the method: (§1)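 KinomeSCAN competitive binding panel of 100 kinases; compounds tested at 1 µM in duplicate; read-out is percent […] control.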

[3] = target: Mitogen-activated protein kinase kinase kinase kinase 4 (Homo sapiens) (UniProt O95819); experiment: Inhibition of MAP4K4 (unknown origin) at 1 uM relative to control; values are per cent of control
Mitogen-activated protein kinase kinase kinase kinase 4 (Homo sapiens), sequence (O95819 2-1239 limits assumed): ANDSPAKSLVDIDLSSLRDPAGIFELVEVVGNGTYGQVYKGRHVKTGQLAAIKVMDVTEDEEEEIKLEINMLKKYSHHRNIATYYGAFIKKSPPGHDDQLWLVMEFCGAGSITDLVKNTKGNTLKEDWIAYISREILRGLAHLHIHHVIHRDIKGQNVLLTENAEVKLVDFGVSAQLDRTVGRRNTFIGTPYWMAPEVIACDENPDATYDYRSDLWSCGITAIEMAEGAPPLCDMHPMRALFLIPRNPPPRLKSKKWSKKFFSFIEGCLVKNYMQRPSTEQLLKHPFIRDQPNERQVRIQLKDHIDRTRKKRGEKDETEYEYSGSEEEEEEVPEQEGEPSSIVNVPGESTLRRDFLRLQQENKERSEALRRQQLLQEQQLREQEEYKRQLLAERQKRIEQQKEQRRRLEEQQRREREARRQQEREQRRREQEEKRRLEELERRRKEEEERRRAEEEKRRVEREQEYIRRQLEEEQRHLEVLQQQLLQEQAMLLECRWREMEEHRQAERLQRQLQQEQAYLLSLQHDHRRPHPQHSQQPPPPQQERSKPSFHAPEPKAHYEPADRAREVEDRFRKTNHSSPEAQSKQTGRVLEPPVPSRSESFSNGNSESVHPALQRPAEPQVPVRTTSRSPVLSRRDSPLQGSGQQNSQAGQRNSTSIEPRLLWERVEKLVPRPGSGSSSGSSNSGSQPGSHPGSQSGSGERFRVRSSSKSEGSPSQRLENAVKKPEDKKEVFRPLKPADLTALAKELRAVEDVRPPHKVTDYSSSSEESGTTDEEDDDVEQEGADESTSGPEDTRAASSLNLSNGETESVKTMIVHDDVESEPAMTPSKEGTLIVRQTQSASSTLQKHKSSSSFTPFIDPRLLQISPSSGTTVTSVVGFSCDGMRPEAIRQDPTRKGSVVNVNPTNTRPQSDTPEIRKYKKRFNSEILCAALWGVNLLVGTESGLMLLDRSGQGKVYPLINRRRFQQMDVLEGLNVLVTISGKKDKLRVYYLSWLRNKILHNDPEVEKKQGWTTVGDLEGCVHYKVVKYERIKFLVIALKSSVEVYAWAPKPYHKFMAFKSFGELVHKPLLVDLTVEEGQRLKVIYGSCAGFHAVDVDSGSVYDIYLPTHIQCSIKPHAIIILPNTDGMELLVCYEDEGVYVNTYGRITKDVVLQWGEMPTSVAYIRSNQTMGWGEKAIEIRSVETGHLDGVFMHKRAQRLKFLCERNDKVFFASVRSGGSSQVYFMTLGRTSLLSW

[4] = target: Casein kinase I isoform delta (Homo sapiens, UniProt P48730); experiment: Inhibition of CSNK1D (unknown origin) at 1 uM relative to control; values are per cent of control
Casein kinase I isoform delta, sequence (P48730 whole entry, looked up, canonical isoform): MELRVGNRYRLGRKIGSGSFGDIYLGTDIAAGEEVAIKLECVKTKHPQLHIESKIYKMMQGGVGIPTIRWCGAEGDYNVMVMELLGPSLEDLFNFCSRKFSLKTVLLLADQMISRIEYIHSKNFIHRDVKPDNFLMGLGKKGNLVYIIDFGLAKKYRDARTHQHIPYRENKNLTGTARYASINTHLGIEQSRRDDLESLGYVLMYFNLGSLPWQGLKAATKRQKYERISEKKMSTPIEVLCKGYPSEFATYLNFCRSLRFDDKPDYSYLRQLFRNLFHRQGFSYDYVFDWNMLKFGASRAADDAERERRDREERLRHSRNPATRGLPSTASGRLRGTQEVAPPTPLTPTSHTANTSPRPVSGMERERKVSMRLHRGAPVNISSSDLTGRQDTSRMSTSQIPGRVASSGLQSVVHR

[5] = target: Vascular endothelial growth factor receptor 2 (Homo sapiens) (UniProt P35968); experiment: Inhibition of VEGFR2 (unknown origin) at 1 uM relative to control; details: values are per cent of control
[6] = target: cAMP-dependent protein kinase catalytic subunit alpha (Homo sapiens) (UniProt P17612); experiment: Inhibition of PKACalpha (unknown origin) at 1 uM relative to control; details: values are per cent of control
Summary of the method: as §1

[7] = target: Serine/threonine-protein kinase 32B (Homo sapiens) (UniProt Q9NY57); experiment: Inhibition of YANK2 (unknown origin) at 1 uM relative to control; details: values are per cent of control
Summary of the method: as §1

[8] = target: Tyrosine-protein kinase Lyn (Homo sapiens) (UniProt P07948); experiment: Inhibition of LYN (unknown origin) at 1 uM relative to control; values are per cent of control
Tyrosine-protein kinase Lyn (Homo sapiens), sequence (P07948 2-512 limits assumed): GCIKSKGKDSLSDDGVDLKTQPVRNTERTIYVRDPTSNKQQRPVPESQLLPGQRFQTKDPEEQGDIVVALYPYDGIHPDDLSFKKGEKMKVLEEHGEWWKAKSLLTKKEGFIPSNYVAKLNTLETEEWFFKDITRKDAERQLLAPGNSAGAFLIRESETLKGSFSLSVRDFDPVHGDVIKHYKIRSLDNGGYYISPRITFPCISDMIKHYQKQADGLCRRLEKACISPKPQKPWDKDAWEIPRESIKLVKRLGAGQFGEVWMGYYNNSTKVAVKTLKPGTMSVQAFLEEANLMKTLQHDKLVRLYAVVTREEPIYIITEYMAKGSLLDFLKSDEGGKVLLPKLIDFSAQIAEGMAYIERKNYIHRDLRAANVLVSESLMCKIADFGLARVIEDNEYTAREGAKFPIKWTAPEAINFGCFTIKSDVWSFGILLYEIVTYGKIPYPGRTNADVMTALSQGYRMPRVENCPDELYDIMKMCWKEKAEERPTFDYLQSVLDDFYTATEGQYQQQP

[9] = target: Rho-associated protein kinase 2 (Homo sapiens) (UniProt O75116); experiment: Inhibition of ROCK2 (unknown origin) at 1 uM relative to control; details: values are per cent of control
Rho-associated protein kinase 2 (Homo sapiens), sequence (O75116 whole entry, looked up): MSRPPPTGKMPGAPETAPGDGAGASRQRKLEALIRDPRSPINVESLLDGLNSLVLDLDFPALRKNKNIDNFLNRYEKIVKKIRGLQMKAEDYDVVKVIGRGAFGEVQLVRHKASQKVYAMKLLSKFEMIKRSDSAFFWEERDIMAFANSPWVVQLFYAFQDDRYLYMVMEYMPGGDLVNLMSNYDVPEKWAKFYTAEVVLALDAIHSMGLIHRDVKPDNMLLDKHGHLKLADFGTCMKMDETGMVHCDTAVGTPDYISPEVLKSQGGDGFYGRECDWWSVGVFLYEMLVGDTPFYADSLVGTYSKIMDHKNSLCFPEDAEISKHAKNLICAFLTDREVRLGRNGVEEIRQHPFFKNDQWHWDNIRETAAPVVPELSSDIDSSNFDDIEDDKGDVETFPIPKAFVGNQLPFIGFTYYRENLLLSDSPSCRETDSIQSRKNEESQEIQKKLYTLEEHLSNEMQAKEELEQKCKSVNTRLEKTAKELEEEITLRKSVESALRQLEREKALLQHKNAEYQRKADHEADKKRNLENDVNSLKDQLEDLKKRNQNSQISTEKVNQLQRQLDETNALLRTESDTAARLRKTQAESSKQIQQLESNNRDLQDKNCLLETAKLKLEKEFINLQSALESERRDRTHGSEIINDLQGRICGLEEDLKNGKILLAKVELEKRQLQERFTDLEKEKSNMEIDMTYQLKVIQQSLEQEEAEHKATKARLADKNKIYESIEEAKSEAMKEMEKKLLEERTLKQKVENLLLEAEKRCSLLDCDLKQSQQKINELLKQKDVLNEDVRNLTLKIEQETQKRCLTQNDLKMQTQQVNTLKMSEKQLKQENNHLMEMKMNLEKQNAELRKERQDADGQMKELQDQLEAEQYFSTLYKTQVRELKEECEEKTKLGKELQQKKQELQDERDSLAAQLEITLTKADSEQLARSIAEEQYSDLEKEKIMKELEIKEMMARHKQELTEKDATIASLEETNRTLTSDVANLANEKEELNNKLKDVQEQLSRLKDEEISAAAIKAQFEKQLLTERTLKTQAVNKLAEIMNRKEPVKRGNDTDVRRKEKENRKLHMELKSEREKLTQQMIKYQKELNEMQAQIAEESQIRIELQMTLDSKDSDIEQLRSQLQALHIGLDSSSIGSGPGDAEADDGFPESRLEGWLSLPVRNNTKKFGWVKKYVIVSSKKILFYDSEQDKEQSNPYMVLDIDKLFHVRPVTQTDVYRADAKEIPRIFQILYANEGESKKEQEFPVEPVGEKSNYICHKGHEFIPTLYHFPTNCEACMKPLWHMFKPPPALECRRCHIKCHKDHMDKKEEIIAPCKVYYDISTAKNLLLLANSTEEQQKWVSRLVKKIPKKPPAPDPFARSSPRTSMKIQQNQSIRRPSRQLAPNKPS
Summary of the method: as §1

[10] = target: High affinity nerve growth factor receptor (Homo sapiens) (UniProt P04629); experiment: Inhibition of TRKA (unknown origin) at 1 uM relative to control; details: values are per cent of control
High affinity nerve growth factor receptor (Homo sapiens), sequence (P04629 33-796 limits assumed): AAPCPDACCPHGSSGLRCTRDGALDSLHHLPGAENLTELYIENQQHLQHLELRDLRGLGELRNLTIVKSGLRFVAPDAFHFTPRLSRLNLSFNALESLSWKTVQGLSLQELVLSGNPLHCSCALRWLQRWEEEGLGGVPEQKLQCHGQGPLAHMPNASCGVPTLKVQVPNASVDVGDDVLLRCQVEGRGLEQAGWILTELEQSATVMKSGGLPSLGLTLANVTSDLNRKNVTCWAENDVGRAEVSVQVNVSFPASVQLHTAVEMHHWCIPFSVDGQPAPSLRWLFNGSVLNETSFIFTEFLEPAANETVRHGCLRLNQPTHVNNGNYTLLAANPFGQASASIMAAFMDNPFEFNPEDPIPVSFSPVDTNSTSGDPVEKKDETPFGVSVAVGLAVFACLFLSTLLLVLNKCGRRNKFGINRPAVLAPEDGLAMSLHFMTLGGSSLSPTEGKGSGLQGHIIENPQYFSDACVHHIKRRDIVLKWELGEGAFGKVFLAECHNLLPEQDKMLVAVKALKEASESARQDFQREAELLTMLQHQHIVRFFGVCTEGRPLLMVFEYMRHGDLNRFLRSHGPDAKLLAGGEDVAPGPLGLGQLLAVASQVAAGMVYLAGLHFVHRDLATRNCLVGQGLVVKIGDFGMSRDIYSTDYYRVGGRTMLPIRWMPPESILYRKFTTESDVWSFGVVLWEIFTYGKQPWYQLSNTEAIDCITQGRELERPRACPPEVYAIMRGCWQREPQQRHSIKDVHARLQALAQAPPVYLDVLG
Summary of the method: as §1

[11] = target: Tyrosine-protein kinase Lck (Homo sapiens) (UniProt P06239); experiment: Inhibition of LCK (unknown origin) at 1 uM relative to control; values are per cent of control
Tyrosine-protein kinase Lck (Homo sapiens), sequence (P06239 2-509 limits assumed): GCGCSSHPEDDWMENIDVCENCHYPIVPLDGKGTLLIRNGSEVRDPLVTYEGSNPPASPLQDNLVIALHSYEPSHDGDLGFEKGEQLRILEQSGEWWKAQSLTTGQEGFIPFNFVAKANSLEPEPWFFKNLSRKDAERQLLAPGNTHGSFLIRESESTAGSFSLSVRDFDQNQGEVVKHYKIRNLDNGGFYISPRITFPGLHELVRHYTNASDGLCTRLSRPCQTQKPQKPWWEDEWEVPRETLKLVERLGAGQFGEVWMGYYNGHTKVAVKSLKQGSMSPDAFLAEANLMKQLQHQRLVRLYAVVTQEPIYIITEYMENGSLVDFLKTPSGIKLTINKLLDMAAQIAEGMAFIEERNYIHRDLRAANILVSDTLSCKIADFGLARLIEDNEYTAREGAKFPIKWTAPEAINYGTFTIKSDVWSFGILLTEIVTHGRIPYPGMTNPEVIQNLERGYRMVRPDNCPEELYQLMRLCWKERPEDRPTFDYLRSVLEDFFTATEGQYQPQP

| residual activity [1] | residual binding, % of control [2] | residual activity [3] | residual activity [4] | residual binding, % of control [5] | residual binding, % of control [6] | residual binding, % of control [7] | residual activity [8] | residual binding, % of control [9] | residual binding, % of control [10] | residual activity [11] | Structure (SMILES) |
| --- | --- | --- | --- | --- | --- | --- | --- | --- | --- | --- | --- |
| 84% | 97% | 80% | 90% | 74% | 100% | 82% | 80% | 92% | 100% | 76% | CCOC(=O)c1sc(-c2ccncc2)nc1O |
| 71% | 34% | 89% | 0.6% | 92% | 70% | 88% | 88% | 27% | 92% | 74% | COc1ccc(-c2nc(-c3ccnc(N)n3)sc2C(N)=O)c(Cl)c1 |

| Structure (SMILES) | residual activity [1] | residual binding, % of control [2] | residual activity [3] | residual activity [4] | residual binding, % of control [5] | residual binding, % of control [6] | residual binding, % of control [7] | residual activity [8] | residual binding, % of control [9] | residual binding, % of control [10] | residual activity [11] |
| --- | --- | --- | --- | --- | --- | --- | --- | --- | --- | --- | --- |
| NC(=O)c1sc(-c2ccnc(N)n2)nc1-c1ccc(Cl)cc1Cl | 100% | 41% | 72% | 0.7% | 56% | 69% | 100% | 81% | 34% | 100% | 100% |
